Most compounds without a hit are left out; they make up all but 4.6% or so of the library.
TAAR1 antag = human TAAR1 antagonists, primary screen, Fluo-8 calcium fluorescence, CHO RD-HGA16 cells; Trace amine-associated receptor 1 (Homo sapiens), Q96RJ0; antagonist; inhibition, % at 3 µM; 360,000 tested, 1.5% active; AID 624466, 2012;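 active = inhibition above a per-plate cutoff, the mean inhibition of test compounds on that plate plus 3 SD, cut at about 49% in these data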;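 note: 0% = DMSO plus EC80 beta-PEA response and 100% = DMSO alone without agonist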
Target sequence (Q96RJ0 whole entry, looked up): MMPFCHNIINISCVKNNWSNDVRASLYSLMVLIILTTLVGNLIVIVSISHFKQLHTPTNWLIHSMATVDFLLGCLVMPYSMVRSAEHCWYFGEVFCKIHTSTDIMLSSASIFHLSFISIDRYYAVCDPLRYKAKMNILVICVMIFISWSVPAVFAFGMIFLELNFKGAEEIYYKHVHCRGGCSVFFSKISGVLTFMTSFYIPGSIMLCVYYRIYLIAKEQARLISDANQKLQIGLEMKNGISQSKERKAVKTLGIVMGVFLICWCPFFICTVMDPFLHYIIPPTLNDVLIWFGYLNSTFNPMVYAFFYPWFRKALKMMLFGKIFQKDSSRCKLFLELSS
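System: CHO RD-HGA16 cells bearing hTAAR1. Reagent: EC80 β-phenethylamine stimulus. Schedule: seeding 17-24 h prior, 75-min 37 °C, 30-min RT dye loading. Signal: Fluo-8 intracellular calcium dye fluorescence, real-time kinetic reads. Read-out: % inhibition from peak post-agonist over basal fluorescence ratio. Benchmarks: vehicle wells and EC80 agonist wells. Replicates: n of 1.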
OX1R antag-1 = antagonists of human orexin 1 receptor (OX1R); OX1R-expressing cells, FRET antagonist read-out; inhibition, % at 6.6 µM; 330,000 tested, 1.8% active; AID 485270, 2010; in the data active = inhibition mostly above about 38%, no sharp cut-off; inactive = mostly below about 40%;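 note: 0% = agonist challenge alone and 100% = reference antagonist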
GPR7 antag = GPR7 receptor antagonists, primary screen, cell-based, fluorescence, single concentration | Neuropeptides B/W receptor type 1 (Homo sapiens), P48145 | GPR7-expressing cells, fluorescence antagonist assay | inhibition, % at 4.4 µM | 290,000 tested, 1.1% active; in the data active = inhibition above about 16%, passing the limit was not always enough;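 note: cells stimulated with the agonist NPW; 0% = agonist with vehicle and 100% = vehicle without agonist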
Target sequence (P48145 whole entry, looked up): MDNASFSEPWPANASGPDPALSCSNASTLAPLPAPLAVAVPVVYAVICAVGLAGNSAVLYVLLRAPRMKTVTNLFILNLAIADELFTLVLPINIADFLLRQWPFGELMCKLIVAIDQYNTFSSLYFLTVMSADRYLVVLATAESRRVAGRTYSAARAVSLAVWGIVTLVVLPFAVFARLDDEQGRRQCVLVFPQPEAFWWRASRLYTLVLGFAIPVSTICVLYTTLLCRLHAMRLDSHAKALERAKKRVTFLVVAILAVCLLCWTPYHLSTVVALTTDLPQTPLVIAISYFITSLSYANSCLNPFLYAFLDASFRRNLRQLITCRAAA
TAAR1 agonist = human TAAR1 agonists, primary screen, Fluo-8 calcium fluorescence, CHO RD-HGA16 cells; Trace amine-associated receptor 1 (Homo sapiens), Q96RJ0; vehicle wells 0%, saturating PEA agonist 100%; activation, % at 3 µM; 360,000 tested, 0.99% active; AID 624467, 2012;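 active = activation above the mean activation of all test compounds in the run plus 3 SD, cut at about 38% in these data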
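Test system: RD-HGA16 (CHO) cells co-expressing Gα16 and hTAAR1 / Benchmarks: DMSO vehicle as 0%, PEA at EC100 as 100% / Repeats: no replicates (n 1) / Measure: % activation from peak over basal fluorescence ratio, DMSO-to-PEA scaled / Timing: 17-24 h plating, Fluo-8 75 min 37 °C, 30 min RT / Technique: kinetic Fluo-8 calcium fluorescence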
CHO parental Ca = ATP-evoked calcium signal inhibitors, parental CHO, primary screen, counter-screen for OX1R antagonist project, cell-based, fluorescence, Fluo-8 calcium dye | parental CHO-K1, ATP-induced calcium, Fluo-8 fluorescence | inhibition, % at 5.6 µM | 330,000 tested, 0.63% active | AID 463079, 2010;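 active = inhibition above that plate's mean sample inhibition plus 3 SD, cut at about 26% in these data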;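 note: 0% = ATP-challenged DMSO wells and 100% = DMSO wells without ATP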
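Assay system: parental CHO cells; Read-out basis: percent inhibition of ATP-evoked calcium rise, normalized to controls; Benchmarks: ATP and no-ATP DMSO wells; Compound dosing: single nominal dose of 5.6 µM per compound; Signal: Fluo-8 calcium dye fluorescence; Also added: ATP as calcium-mobilizing challenge; Repeats: singlicate.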
OX1R antag-2 = OX1R (HCRTR1) antagonists, primary screen, fluorescence, CHO/OX1R cells, Fluo-8 calcium, orexin A; Orexin/Hypocretin receptor type 1 (Homo sapiens), O43613; Fluo-8 calcium fluorescence; inhibition, % at 5 µM; 330,000 tested, 0.43% active; AID 434989, 2010;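 active = inhibition above its plate's threshold, mean inhibition of all tested compounds on the plate plus 3 SD, cut at about 37% in these data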;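 note: 0% = orexin A challenge wells and 100% = SB-334867-A antagonist wells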
GPR7 antag cf = GPR7 receptor antagonists, confirmation, cell-based, fluorescence, single concentration; shares compounds with GPR7 antag; GPR7-expressing cells, calcium fluorescence antagonist mode; inhibition, % at 4.4 µM; 2,400 tested, 52% active; AID 1952, 2009; in the data active = inhibition above about 24%;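 note: stimulated with the GPR7 agonist NPW; 0% = agonist plus vehicle and 100% = vehicle alone without agonist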
MCHR1 antagonist = MCHR1 antagonists in cells, counter-screen for GPR7 antagonist project, cell-based, fluorescence, human; AID 2148, 2009; 2,400 tested, 62% active; shares compounds with GPR7 antag; inhibition, % at 4.4 µM; MCHR1-expressing cells, fluorescence antagonist assay; in the data active = inhibition above about 22%;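 note: 0% = vehicle with agonist and 100% = vehicle without agonist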
Numbers without * were called inactive; / = not tested or not shown.

SMILES | TAAR1 antag | OX1R antag-1 | GPR7 antag | TAAR1 agonist | CHO parental Ca | OX1R antag-2 | GPR7 antag cf | MCHR1 antagonist
CS(=O)(=O)N(CC(=O)Nc1ccc(F)c(F)c1)c1cccc([N+](=O)[O-])c1 | 7.0 | 13.9 | 32.2* | 3.8 | -8.0 | -16.9 | 22.1 | 16.7
Cc1ccc(Nc2nc(N)nc(CSc3ncccn3)n2)cc1 | 2.1 | 18.5 | -3.1 | 3.1 | -11.5 | -29.3 | / | /
CCOC(=O)c1c(-c2ccccc2)oc2ccc(OCC)cc12 | -14.9 | 14.2 | -12.9 | 4.3 | -27.7 | -40.3 | / | /
c1ccc(CNCCC(Cc2ccccc2)c2ccco2)cc1 (configuration not stated) | -8.8 | 12.9 | 23.3* | 15.8 | -46.7 | -38.0 | 28.3* | 35.2*
O=C(NC(c1ccc(F)cc1)c1ccc2ccccc2n1)C1CCN(CCOc2ccc(Cl)cc2)CC1 (configuration not stated) | 33.5 | / | / | 19.4 | / | / | / | /
CCCSc1ccc2nc(-c3ccccc3)cn2c1 | -2.5 | 10.4 | -12.7 | -0.6 | -16.5 | -24.0 | / | /
CCC(NC(=O)c1ccc2nc(Cc3ccc(OC)cc3)oc2c1)c1ccncc1 (configuration not stated) | 32.7 | 18.9 | 45.7* | 8.8 | 23.7 | 3.5 | 39.4* | 70.2*
OC1(c2ccccc2)CCN(Cc2ccccc2)C2CCCCC21 (configuration not stated) | -12.6 | 12.3 | 33.8* | 9.3 | -19.9 | -31.3 | 22.8 | 20.6
N#Cc1ccc2nc(-c3ccc(CN4CCC(n5cc(-c6ccccc6)[nH]c5=O)CC4)cc3)c(-c3ccccc3)nc2c1 | 46.1 | / | / | 8.2 | / | / | / | /
O=C(CCC(=O)N1CCCCCC1)Nc1ccc([N+](=O)[O-])cc1 | -14.8 | 19.8 | 34.2* | 3.8 | -5.0 | -0.6 | 2.8 | 8.4
CNC[C@@H](CC1CCCCC1)NC[C@H](CC(C)C)NCCc1cccc(C(F)(F)F)c1 | 26.8 | 14.8 | 56.3* | 30.6 | 19.9 | 5.5 | 72.5* | 88.0*
O=C(Nc1ccc2c(c1)OCCO2)C(c1cc2ccccc2o1)N1CCN(C/C=C/c2ccccc2)CC1 (configuration not stated) | -21.7 | / | / | 3.8 | / | / | / | /
Cc1ccc(C(=O)N2CCN(c3ccc(NC(=O)c4ccc5c(c4)OCCO5)cc3)CC2)cc1 | 30.8 | 21.7 | 32.4* | 8.7 | -3.3 | -9.0 | 32.8* | 65.5*
Clc1ccc(OCCOCCN2CCc3ccccc3C2)c(Cl)c1 | -26.9 | 13.0 | 29.6* | 35.6 | -11.7 | -16.3 | 17.2 | 30.4*
COc1ccc2nc(-c3ccc(CN4CCC5(CC4)CNc4ccccc45)cc3)c(-c3ccccc3)nc2c1 | 0.1 | / | / | 0.4 | / | / | / | /
Cc1ccccc1CC1(CO)CCCN(C(=O)c2ccccc2N(C)C)C1 (configuration not stated) | 0.8 | 15.1 | 30.8* | 9.1 | -38.4 | -19.4 | 36.1* | 30.7*
CC1=C(c2ccccc2)C(=O)C(C)(C)CC1=O | -12.5 | / | / | 5.9 | / | / | / | /
O=C(C1CCCCC1)N1CCN=C1SCc1cccnc1 | -2.1 | 11.1 | 9.1 | 4.3 | -7.8 | -19.1 | / | /
C=CCNCCCOc1ccc(Cl)cc1C(C)(C)C | -5.8 | 10.7 | 25.5* | 20.8 | -0.7 | -26.1 | 25.2* | 36.7*
Cc1cccnc1NC(=O)c1csnn1 | -10.2 | 5.0 | -7.8 | 4.8 | -2.0 | -21.9 | / | /
C=CCN1[C@@H](CC(C)C)COc2cccc(NCCCN3CCOCC3)c2S1(=O)=O | 1.4 | / | / | 5.9 | / | / | / | /
Cc1cc(Nc2cccc(Cl)c2)nc(N2CCOCC2)n1 | -22.6 | 22.7 | -12.3 | 6.3 | -11.2 | -19.6 | / | /
CC1(c2nnnn2Cc2ccccc2)CCC(=O)N1Cc1cccs1 (configuration not stated) | -13.1 | / | / | 2.6 | / | / | / | /
N#Cc1ccc(NC(=O)Nc2ccc(Cl)cc2)cc1 | 2.1 | 100.3* | 30.4* | 32.4 | 75.3* | 67.8* | 58.0* | 56.9*
Cc1cc(/C=C(/C#N)c2nc3ccccc3[nH]2)c(C)n1-c1cc(C(=O)O)cc(C(=O)O)c1 | -1.8 | / | -2.0 | 0.9 | / | / | / | /
SMILES | TAAR1 antag | OX1R antag-1 | GPR7 antag | TAAR1 agonist | CHO parental Ca | OX1R antag-2 | GPR7 antag cf | MCHR1 antagonist
O=C(Cc1ccc([N+](=O)[O-])cc1)N1CCN=C1SCc1ccccc1 | 12.2 | 4.2 | -2.1 | 36.9 | -7.4 | -11.2 | / | /
O=C1CCCCCN1Sc1ccccc1 | 6.3 | 3.7 | 25.5* | 8.7 | -10.1 | -12.1 | 32.1* | 88.2*
CC1CCN(c2ccc3nnc(CCC(=O)Nc4ccc(F)c(F)c4)n3n2)CC1 | -26.2 | 14.9 | 28.2* | -2.4 | -19.0 | -28.2 | 37.4* | 40.5*
CCCCCCCC1CC(CSc2ncn[nH]2)OC1=O (configuration not stated) | -6.9 | 6.9 | 21.2* | 19.0 | -7.0 | -11.5 | 38.3* | 38.1*
COc1ccccc1CN1CC(C(=O)NCC2(O)CCCCC2)CCC1=O (configuration not stated) | -8.4 | / | / | 0.3 | / | / | / | /
CC1CC(C)CN(CCCNC(=O)c2ccc3c(c2)N(Cc2ccccc2)C(=O)c2ccccc2S3=O)C1 (configuration not stated) | -4.0 | 14.1 | 35.2* | 6.5 | -18.9 | -15.7 | 22.5 | 1.3
COc1ccc(-c2nn(-c3ccccc3)cc2C(=O)N(C)CC(=O)Nc2cccc(F)c2)cc1 | 20.5 | 6.1 | / | 1.9 | -6.8 | -9.4 | / | /
O=C1c2ccccc2[C@@H]2C[C@@H](O)[C@H](Nc3cccc(Cl)n3)CCN12 | 41.7 | 19.1 | / | 22.9 | -2.9 | -1.5 | / | /
Cc1nc2ccc(NC(=O)C3(C)CCCN(C(C)C)C3)cc2o1 (configuration not stated) | -4.5 | / | / | 1.2 | / | / | / | /
Oc1[nH]c2ccccc2c1N=NC(=S)N1CCOCC1 | / | 19.5 | -21.8 | / | 9.3 | -10.2 | / | /
COc1cccc(C2=CC(=O)C[C@H](c3ccc(Cl)cc3)C2)c1OC | 21.7 | 2.7 | / | 1.7 | -18.4 | -42.4 | / | /
CCc1ccc(-c2nc(CN3CCC(C(=O)N4CCN(c5ccccn5)CC4)CC3)c(C)o2)cc1 | -16.1 | 2.0 | -4.8 | 13.1 | -15.8 | -28.1 | / | /

Screening results: PubChem BioAssay, The Scripps Research Institute Molecular Screening Center
